# Laboratory results taken from article PMC3594472 (Bioorganic & medicinal chemistry letters, 2013).
# How the values were obtained:
# [1] = system: all five rat muscarinic acetylcholine receptors; test: Muscarinic selectivity profiling, rat receptors; type: cell-based; conditions: up to the highest concentration tested (30 µM)
# [2] = system: all five human muscarinic acetylcholine receptors; test: Muscarinic selectivity profiling, human receptors; type: cell-based; conditions: up to the highest concentration tested (30 µM)
# [3] = target: T1, human M1 (hM1) receptor (Homo sapiens, UniProt P11229); test: hM1 PAM functional activity; type: cell-based; conditions: for hM1 PAM activity (in words): concentrations up to 30 µM
# T1 sequence (P11229 1-460): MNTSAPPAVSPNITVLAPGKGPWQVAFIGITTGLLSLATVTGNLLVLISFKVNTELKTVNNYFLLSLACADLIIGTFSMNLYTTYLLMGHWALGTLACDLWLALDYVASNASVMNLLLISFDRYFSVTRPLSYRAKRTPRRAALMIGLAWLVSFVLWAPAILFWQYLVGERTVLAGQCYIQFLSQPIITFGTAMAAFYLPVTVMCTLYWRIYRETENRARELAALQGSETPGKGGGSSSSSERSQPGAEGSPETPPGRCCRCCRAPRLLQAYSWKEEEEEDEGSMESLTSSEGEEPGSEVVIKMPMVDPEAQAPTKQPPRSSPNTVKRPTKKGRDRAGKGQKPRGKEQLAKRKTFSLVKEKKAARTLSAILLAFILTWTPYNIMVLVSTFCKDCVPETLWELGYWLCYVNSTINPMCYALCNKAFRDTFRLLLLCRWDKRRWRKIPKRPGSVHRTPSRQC
# In short: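 Human M1 PAM functional assay. Test compound was run at concentrations up to a top level of 30 µM. Efficacy is expressed as percent of the maximal acetylcholine response. Where hM1 EC50 is listed as >10, the figure given is the percent maximal ACh response with test compound at 30 µM. Values are mean ± standard error of the mean of at least three independent determinations, each performed in triplicate.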
# [4] = target: T1, human M1 (hM1) receptor; conditions: previously reported value; ref 7b; cited from earlier work
Compound,hM1 PAM activity (in words) [3],other results
Cn1cc(-c2ccc(CN3C(=O)C4(OCCO4)c4ccccc43)c(F)c2)cn1 [Compound 3],,selectivity across rat muscarinic receptors (M1-M5) [1]: completely selective for the M1 receptors; selectivity across human muscarinic receptors (M1-M5) [2]: completely selective for the M1 receptors
O=C1N(Cc2ccc(Br)cc2)c2ccccc2C12CCCN2 (stereo not drawn) [Compound 13],inactive,
CN1CCCC12C(=O)N(Cc1ccc(Br)cc1)c1ccccc12 (stereo not drawn) [Compound 14],inactive,
C[Si](C)(C)C1COC2(C1)C(=O)N(Cc1ccc(Br)cc1)c1ccccc12 (stereo not drawn) [Compound 16],inactive,
O=C1N(Cc2ccc(Br)cc2)c2ccccc2C12CCCO2 (stereo not drawn) [Compound 17],inactive,
CN1CCC2(C1)C(=O)N(Cc1ccc(-c3cnn(C)c3)cc1F)c1ccccc12 (stereo not drawn) [Compound 18d],,"pEC50 ([3]; Table 1, hM1 PAM, mean ± SEM): 5.49 ± 0.10; selectivity across rat muscarinic receptors (M1-M5) [1]: completely selective for the M1 receptors; selectivity across human muscarinic receptors (M1-M5) [2]: completely selective for the M1 receptors"
Cn1cc(-c2ccc(CN3C(=O)C4(CCNC4)c4ccccc43)c(F)c2)cn1 (stereo not drawn) [Compound 18e],lacked any PAM activity,
Cn1cc(-c2ccc(CN3C(=O)C4(CCN(c5ccccc5)C4)c4ccccc43)c(F)c2)cn1 (stereo not drawn) [Compound 19s],inactive,
Cn1cc(-c2ccc(CN3C(=O)C4(CCN(c5ncccn5)C4)c4ccccc43)c(F)c2)cn1 (stereo not drawn) [Compound 19t],low micro-molar activity,
Cc1c(-c2ccc(CN3C(=O)C4(CCN(C5CCCC5)C4)c4ccccc43)c(F)c2)cnn1C (stereo not drawn) [Compound 20c],eliminated PAM activity,
Cc1nn(C)c(C)c1-c1ccc(CN2C(=O)C3(CCN(C4CCCC4)C3)c3ccccc32)c(F)c1 (stereo not drawn) [Compound 20d],inactive,
Cn1cc(-c2ccc(CN3C(=O)C(=O)c4ccccc43)c(F)c2)cn1 [ML137],,%AChmax [4]: 65%
